Consider four compounds from ChEMBL document CHEMBL1143164, “Synthesis and structure-activity relationships of ring-opened 17-hydroxywortmannins: potent phosphoinositide 3-kinase inhibitors with improved properties and anticancer efficacy” (J Med Chem, 2008).

The pIC50 is −log10 of the IC50, conventionally taken in molar units. The clearance is the volume of plasma or blood freed of the substance per unit of time. A lower clearance goes with a low capacity for elimination. The solubility is how much of the substance goes into solution per volume.

pIC50: −log10 of the molar value. Active and inactive are the calls of the source. The calls are words filed in the database; no cut-off is given here.

Data set [1] is described as follows: Half life in mouse at 5 mg/kg, iv. Type of data set: ADME, organism-based. Also on record: dose 5 mg/kg, route intravenous. The note with it: in vivo. The method in brief: (§1)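 Nude mice received a single intravenous bolus of 5 mg/kg. Plasma levels of parent and the 11-deacetylated metabolite were followed over time to derive clearance, volume of distribution and half-life.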

In data set [2] the target is T1, Phosphatidylinositol 4,5-bisphosphate 3-kinase catalytic subunit alpha isoform (Homo sapiens, UniProt P42336). The data set can be described thus: Inhibition of PI3K expressed in Escherichia coli by microtiter plate-based fluorescence polarization assay. The method in brief: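 Fluorescence polarization assay of PI3K activity with PIP2 substrate. Reactions contained 20 mM Hepes pH 7.5, 2 mM MgCl2, 0.05% CHAPS, 0.01% βME, 20 µM PIP2 and 25 µM ATP, and ran 15–30 min at room temperature. They were stopped with buffer holding 10 nM TAMRA-labeled probe and 40 nM GST-GRP1 (E. coli-expressed detector), then incubated 1–2 h before FP readout.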
Background: Fluorescence polarisation rises when a labelled molecule tumbles more slowly, as on binding a larger partner.

The nature of data set [3]: Chemical stability at pH 7.4. Type of data set: physicochemical. The note with it: buffer, read-out: Stability. An outline of the steps: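 Compound was incubated with the dipeptide lysine-phenylalanine at pH 7.4. Half-life of amine adduct formation was measured.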
Another data set has as its system LNCaP. Put plainly: Growth inhibition of human LNCap cells. Type of data set: functional, cell-based.
Data set [4] has as its target Serine/threonine-protein kinase mTOR (Homo sapiens, UniProt P42345). The data set can be described thus: Inhibition of mTOR.
Data set [5] can be described thus: Antitumor activity against human U87MG cells xenografted mouse administered intravenously once a week for two weeks. Type of data set: functional, U-87MG ATCC. The note with it: U-87 MG, iv, 336 h, read-out: MED. An outline of the steps:
(§2)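 Nude mice bearing U87MG glioma xenografts; compound in PBS given intravenously on the stated schedule for 2 weeks. Tumor growth was monitored twice a week, and tumor volume was determined by a previously described method. Efficacy was expressed as minimum efficacious dose.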
On the technique in general: In xenograft studies the graft and the host belong to different species.

The target of data set [6] is Dual specificity mitogen-activated protein kinase kinase 1 (Homo sapiens, UniProt Q02750). Put plainly: Inhibition of MEK1.
In data set [7] the target is Mitogen-activated protein kinase kinase kinase 8 (Homo sapiens, UniProt P41279). Put plainly: Inhibition of Tpl2.
For data set [8], the target named is Vascular endothelial growth factor receptor 2 (Homo sapiens, UniProt P35968). The data set can be described thus: Inhibition of KDR.
Data set [9] concerns the target T1, Phosphatidylinositol 4,5-bisphosphate 3-kinase catalytic subunit alpha isoform. Put plainly: Inhibition of PI3K mediated AKT phosphorylation in PTEN negative human U87MG cells at 30 ng/ml. Conditions: U-87MG ATCC. It counts as cell-based. An outline of the steps:
(§3)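 PTEN-negative U87MG cells were plated in six-well plates for 24 h, then treated in growth medium for 6 h against a DMSO control. PI3K pathway phosphorylation was then assessed.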

Data set [10] deals with Phosphatidylinositol 4,5-bisphosphate 3-kinase catalytic subunit beta isoform (Homo sapiens, UniProt P42338). Put plainly: Inhibition of PI3Kbeta. An outline of the steps:
(§4)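 Fluorescence polarization assay using purchased PI3K enzyme. It was stopped with TAMRA-labeled probe (10 nM) plus GST-GRP1 (40 nM), incubated 1–2 h, and FP was read.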

In data set [11] the target is Cyclin-dependent kinase 4 (Homo sapiens, UniProt P11802). Put plainly: Inhibition of CDK4.
Data set [12] can be described thus: Inhibition of IGFR.
Data set [13] addresses RAC-alpha serine/threonine-protein kinase (Homo sapiens, UniProt P31749). The data set can be described thus: Inhibition of AKT1.
Data set [14] deals with Phosphatidylinositol 4,5-bisphosphate 3-kinase catalytic subunit gamma isoform (Homo sapiens, UniProt P48736). Put plainly: Inhibition of PI3Kgamma. The method in brief:
as §4

The target in data set [15] is T2, Phosphatidylinositol 4,5-bisphosphate 3-kinase catalytic subunit delta isoform (Homo sapiens, UniProt O00329).
T2 sequence (O00329 whole entry): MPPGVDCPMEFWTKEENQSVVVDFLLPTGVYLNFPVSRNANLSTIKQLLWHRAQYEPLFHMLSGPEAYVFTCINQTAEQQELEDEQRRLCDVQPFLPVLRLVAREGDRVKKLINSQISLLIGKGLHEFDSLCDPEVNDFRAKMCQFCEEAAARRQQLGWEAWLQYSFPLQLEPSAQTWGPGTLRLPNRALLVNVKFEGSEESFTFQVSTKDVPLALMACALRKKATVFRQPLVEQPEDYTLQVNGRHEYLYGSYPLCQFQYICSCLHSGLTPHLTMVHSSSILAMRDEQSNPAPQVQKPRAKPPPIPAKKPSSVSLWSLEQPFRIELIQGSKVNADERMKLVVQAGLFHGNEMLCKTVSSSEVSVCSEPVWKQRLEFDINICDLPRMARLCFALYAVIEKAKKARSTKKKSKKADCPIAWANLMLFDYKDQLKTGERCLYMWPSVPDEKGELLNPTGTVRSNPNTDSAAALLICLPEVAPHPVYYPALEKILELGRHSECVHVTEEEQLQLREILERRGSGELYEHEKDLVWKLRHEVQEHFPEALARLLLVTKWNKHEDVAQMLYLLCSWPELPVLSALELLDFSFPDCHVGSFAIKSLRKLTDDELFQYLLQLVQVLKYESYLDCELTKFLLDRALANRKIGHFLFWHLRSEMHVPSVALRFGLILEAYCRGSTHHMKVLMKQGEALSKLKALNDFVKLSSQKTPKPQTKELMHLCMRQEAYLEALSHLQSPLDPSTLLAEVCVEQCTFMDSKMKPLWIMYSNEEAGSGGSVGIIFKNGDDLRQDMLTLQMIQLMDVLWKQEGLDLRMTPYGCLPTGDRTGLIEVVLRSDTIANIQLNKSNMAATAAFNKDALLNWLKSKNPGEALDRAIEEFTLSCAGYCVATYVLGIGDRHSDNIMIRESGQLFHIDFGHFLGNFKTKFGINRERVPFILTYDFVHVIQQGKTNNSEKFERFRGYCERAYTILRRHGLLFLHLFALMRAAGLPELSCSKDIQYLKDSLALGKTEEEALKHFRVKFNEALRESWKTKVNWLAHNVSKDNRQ
The data set can be described thus: Inhibition of PI3Kdelta. An outline of the steps:
as §4

Data set [16] is described as follows: Inhibition of GSK3.
In data set [17] the target is Ribosomal protein S6 kinase beta-1 (Homo sapiens, UniProt P23443). Put plainly: Inhibition of S6K1.
A short description of data set [18]: Clearance in mouse at 5 mg/kg, iv. It counts as ADME, organism-based. Further details: dose 5 mg/kg, route intravenous. Conditions: in vivo. The method in brief: as §1
Data set [19] is described as follows: Volume of distribution in mouse at 5 mg/kg, iv. It counts as ADME, organism-based. Also on record: dose 5 mg/kg, route intravenous. The note with it: in vivo, read-out: Vdss. An outline of the steps: as §1
The target in data set [20] is Tyrosine-protein kinase Lyn (Homo sapiens, UniProt P07948). The data set can be described thus: Inhibition of LYN.
For data set [21], the target named is MAP kinase-activated protein kinase 2 (Homo sapiens, UniProt P49137). The data set can be described thus: Inhibition of MK2.
The nature of data set [22]: Antitumor activity against human U87MG cells xenografted mouse administered intravenously twice a week for two weeks. It counts as functional, U-87MG ATCC. Conditions: U-87 MG, iv, 336 h, read-out: MED. An outline of the steps:
as §2

Data set [23] deals with T1, Phosphatidylinositol 4,5-bisphosphate 3-kinase catalytic subunit alpha isoform. The data set can be described thus: Inhibition of PI3K mediated S6K phosphorylation in PTEN negative human U87MG cells at 30 ng/ml. It counts as cell-based. The note with it: U-87MG ATCC. The method in brief: as §3
Data set [24] in a line: Aqueous solubility of the compound. It counts as physicochemical.
The target in data set [25] is T3, Inhibitor of nuclear factor kappa-B kinase subunit beta (Homo sapiens, UniProt O14920).
T3 sequence (O14920 whole entry): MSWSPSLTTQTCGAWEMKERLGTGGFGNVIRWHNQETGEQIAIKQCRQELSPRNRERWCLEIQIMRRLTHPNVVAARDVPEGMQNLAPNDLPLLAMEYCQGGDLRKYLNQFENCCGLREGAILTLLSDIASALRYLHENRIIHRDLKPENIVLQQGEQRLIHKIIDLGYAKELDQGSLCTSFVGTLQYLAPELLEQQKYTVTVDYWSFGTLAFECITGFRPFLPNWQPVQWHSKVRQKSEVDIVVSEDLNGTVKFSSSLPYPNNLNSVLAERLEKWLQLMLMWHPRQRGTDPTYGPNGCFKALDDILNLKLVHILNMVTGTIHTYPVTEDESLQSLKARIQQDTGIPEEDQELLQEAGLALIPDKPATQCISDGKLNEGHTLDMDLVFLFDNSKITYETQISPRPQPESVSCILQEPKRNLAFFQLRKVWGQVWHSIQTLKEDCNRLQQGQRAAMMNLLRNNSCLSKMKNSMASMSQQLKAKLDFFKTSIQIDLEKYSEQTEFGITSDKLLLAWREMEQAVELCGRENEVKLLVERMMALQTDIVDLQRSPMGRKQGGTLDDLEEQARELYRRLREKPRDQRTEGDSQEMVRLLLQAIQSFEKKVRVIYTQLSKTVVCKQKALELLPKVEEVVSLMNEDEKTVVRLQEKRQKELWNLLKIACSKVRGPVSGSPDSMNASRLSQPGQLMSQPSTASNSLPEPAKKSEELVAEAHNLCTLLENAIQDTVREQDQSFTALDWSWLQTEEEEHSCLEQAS
The data set can be described thus: Inhibition of IKK-beta.

The target of data set [26] is Tyrosine-protein kinase BTK (Homo sapiens, UniProt Q06187). The data set can be described thus: Inhibition of BTK.
The nature of data set [27]: Antitumor activity against human U87MG cells xenografted mouse administered intravenously thrice a week for two weeks. It counts as functional, U-87MG ATCC. Conditions: U-87 MG, iv, 336 h, read-out: MED. The method in brief:
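Nude mice bearing U87MG glioma xenografts; dosed iv in PBS at the stated doses and schedules for 2 weeks. Tumor growth was monitored twice weekly, and tumor volume was determined by a previously described method.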

T1 sequence (P42336 whole entry, canonical isoform): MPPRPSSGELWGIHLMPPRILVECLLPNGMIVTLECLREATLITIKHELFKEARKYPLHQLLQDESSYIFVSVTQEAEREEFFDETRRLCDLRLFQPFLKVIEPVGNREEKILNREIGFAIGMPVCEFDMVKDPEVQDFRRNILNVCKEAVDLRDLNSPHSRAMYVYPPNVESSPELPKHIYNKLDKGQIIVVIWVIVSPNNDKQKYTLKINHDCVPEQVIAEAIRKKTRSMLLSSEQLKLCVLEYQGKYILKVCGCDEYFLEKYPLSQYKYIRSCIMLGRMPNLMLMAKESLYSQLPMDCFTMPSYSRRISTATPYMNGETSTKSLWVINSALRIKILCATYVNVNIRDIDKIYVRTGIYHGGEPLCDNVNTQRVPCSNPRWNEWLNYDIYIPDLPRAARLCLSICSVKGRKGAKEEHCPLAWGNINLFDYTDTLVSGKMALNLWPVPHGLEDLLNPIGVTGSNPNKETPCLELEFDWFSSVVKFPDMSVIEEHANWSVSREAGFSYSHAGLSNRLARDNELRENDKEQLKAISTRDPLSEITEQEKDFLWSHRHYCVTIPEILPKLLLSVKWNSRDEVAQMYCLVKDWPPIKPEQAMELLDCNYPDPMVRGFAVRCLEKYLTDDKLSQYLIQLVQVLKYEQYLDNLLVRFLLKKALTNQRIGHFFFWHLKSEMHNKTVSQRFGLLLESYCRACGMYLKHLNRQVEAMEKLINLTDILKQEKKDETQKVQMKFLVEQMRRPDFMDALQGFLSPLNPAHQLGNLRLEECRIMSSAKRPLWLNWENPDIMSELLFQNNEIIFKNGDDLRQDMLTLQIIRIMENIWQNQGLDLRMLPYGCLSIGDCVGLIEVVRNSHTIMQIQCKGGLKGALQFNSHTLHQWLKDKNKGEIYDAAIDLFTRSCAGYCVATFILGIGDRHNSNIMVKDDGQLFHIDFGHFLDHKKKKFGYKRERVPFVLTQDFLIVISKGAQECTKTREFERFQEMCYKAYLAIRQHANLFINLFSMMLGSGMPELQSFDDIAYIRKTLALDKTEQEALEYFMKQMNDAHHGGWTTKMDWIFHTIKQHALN
Sequence of Vascular endothelial growth factor receptor 2 (P35968 whole entry, canonical isoform): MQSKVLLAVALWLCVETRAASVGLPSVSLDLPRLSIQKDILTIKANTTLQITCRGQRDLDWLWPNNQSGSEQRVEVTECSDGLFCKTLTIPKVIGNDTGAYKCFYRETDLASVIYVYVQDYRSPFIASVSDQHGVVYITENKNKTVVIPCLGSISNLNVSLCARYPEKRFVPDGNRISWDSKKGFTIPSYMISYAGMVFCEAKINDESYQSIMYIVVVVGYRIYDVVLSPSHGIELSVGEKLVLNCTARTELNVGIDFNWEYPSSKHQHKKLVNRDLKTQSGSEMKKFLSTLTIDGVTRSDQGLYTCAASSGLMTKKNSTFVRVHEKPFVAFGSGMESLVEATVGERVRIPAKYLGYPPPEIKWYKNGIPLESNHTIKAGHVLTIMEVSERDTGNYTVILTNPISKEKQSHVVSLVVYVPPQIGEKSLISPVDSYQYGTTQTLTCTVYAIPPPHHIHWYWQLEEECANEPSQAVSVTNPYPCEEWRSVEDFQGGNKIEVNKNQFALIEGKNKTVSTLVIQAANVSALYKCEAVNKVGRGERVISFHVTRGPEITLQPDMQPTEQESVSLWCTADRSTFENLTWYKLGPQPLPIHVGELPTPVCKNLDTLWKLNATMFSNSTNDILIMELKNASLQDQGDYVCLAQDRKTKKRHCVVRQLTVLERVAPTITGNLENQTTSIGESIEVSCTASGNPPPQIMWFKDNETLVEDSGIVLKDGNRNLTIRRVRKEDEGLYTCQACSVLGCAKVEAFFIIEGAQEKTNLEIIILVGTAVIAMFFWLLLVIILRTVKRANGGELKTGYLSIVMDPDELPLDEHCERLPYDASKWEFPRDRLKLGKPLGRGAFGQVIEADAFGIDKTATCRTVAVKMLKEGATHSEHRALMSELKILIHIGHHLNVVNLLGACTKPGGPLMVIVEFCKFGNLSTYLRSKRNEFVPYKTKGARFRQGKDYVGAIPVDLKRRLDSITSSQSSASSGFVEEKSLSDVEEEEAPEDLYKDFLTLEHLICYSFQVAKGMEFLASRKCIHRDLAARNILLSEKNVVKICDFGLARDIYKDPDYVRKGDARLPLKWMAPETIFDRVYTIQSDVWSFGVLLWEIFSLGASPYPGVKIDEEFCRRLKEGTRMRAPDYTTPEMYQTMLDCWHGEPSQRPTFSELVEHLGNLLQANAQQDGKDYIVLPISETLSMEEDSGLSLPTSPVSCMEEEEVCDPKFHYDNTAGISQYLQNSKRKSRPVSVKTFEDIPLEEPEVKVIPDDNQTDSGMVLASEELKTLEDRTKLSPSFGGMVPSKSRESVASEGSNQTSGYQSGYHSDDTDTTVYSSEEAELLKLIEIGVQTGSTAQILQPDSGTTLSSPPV
Sequence of Ribosomal protein S6 kinase beta-1 (P23443 whole entry): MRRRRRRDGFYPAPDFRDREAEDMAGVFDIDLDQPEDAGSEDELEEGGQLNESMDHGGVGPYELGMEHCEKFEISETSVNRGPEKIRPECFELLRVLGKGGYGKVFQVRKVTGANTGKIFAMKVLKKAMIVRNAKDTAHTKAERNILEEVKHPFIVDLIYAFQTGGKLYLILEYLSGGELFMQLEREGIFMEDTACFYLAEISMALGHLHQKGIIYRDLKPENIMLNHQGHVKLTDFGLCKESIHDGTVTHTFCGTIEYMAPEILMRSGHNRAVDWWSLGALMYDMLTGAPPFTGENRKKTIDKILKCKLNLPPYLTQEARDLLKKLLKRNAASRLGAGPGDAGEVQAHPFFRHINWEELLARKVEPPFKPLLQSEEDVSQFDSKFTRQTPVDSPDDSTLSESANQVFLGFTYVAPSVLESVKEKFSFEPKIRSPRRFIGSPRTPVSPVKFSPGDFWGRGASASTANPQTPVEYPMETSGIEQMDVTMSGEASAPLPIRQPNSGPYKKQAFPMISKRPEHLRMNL
Sequence of MAP kinase-activated protein kinase 2 (P49137 whole entry): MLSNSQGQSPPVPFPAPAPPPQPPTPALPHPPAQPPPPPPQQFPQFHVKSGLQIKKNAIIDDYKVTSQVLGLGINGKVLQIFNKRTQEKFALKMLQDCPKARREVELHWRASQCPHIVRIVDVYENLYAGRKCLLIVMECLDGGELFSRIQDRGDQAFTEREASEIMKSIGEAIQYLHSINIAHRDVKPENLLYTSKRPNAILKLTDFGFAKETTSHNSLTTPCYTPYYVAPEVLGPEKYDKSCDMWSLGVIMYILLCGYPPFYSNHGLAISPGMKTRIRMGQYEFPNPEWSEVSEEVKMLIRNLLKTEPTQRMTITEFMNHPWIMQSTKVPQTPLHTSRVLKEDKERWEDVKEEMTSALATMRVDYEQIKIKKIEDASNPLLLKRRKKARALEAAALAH
Sequence of Dual specificity mitogen-activated protein kinase kinase 1 (Q02750 whole entry): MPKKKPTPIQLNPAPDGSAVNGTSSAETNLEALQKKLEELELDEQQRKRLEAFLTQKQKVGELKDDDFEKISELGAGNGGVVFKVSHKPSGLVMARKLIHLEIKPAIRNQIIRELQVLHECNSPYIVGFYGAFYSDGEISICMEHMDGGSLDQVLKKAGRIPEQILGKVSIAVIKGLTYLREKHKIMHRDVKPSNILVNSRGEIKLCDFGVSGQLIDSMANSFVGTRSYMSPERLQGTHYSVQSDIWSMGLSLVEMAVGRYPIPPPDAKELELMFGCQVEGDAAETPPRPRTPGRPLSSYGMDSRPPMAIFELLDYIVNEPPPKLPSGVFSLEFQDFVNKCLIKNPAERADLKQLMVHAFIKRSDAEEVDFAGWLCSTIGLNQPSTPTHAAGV
Sequence of Mitogen-activated protein kinase kinase kinase 8 (P41279 whole entry): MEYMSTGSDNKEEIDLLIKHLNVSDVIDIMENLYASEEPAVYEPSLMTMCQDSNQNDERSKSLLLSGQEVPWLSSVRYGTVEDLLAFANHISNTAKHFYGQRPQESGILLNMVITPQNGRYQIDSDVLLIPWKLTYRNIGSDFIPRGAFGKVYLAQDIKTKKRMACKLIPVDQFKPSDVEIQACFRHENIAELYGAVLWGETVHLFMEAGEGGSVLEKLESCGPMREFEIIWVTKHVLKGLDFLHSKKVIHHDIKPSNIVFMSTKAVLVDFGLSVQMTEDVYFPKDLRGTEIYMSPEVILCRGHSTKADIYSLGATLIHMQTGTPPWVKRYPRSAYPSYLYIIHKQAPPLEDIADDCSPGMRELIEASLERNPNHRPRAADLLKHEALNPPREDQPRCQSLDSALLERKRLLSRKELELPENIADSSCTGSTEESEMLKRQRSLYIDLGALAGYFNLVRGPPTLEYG
Sequence of Cyclin-dependent kinase 4 (P11802 whole entry): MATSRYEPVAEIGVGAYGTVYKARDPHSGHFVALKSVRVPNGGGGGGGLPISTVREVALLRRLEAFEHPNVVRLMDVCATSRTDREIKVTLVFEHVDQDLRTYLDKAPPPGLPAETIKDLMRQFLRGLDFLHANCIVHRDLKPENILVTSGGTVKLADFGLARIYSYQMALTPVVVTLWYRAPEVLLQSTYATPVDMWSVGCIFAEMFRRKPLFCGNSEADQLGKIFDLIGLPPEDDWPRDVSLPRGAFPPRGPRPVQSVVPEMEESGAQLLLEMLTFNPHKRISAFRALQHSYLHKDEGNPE
Sequence of Tyrosine-protein kinase Lyn (P07948 whole entry): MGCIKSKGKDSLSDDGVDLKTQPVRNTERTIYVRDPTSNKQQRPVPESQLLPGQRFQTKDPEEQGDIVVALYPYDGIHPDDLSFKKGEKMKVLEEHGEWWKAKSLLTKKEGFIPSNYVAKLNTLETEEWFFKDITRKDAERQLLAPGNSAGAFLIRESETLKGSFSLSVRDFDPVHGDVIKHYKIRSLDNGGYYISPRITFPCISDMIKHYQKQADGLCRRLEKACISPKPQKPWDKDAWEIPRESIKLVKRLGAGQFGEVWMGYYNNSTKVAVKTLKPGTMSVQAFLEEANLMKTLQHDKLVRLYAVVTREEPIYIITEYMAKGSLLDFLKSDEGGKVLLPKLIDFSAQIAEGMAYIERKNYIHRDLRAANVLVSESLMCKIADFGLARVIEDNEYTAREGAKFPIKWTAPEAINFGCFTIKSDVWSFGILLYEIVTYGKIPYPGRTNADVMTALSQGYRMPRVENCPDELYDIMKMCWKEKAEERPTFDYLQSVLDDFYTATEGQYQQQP

For `COC[C@H]1OC(=O)c2coc3c2[C@@]1(C)C1=C(C3=O)[C@@H]2CC[C@H](O)[C@@]2(C)C[C@H]1OC(C)=O`, the half-life in [1] and in [3] was 4 min in each case. The negative-log IC50 (pIC50) was 8.57 in [2], 5.83 in the data set on LNCaP and 6.71 in [4].
Take `CCN(/C=C1/C(=O)O[C@H](COC)[C@@]2(C)C1=C(O)C(=O)C1=C2[C@H](OC(C)=O)C[C@]2(C)[C@@H](O)CC[C@@H]12)CC`: the results for the negative-log IC50 (pIC50) (in data set [2]; with LNCaP; in data set [4]) were 6.42, 6.80 and 4.85, respectively. In data set [3], the half-life turned out to be 57 min.
`COC[C@H]1OC(=O)/C(=C/N(C)CCCN(C)C)C2=C(O)C(=O)C3=C([C@H](OC(C)=O)C[C@]4(C)[C@@H](O)CC[C@@H]34)[C@]21C`: the minimal effective dose is 2.5 mg/kg in [5] and under 1.25 mg/kg in data set [22]. Besides, the half-life in data set [1] was 30 min. Further, the negative-log IC50 (pIC50) in [6] was under 5.00; in data set [7] it was under 4.40; in data set [2], 7.19; in data set [8] it was under 5.00; in [10] it was 7.89; in data set [11] it was under 4.30. The pIC50 in data set [12] was under 5.00; in [13] it was under 4.52; in data set [14] it was 5.10; in data set [15], 7.96; in data set [16], under 5.00; in [17] it was under 4.52. Moreover, the negative-log IC50 (pIC50) with LNCaP is 6.41; in data set [20], under 4.52; in data set [21], under 3.70; in data set [25] it was under 5.00; in data set [4], 5.53. Further, the result in data set [9] and in data set [23] was Active. This compound also showed a clearance in data set [18] of 3 L/h/kg. Moreover, the Vd in [19] was determined as 0.7 L/kg. This compound came in with a solubility in data set [24] of over 10 mg/mL.
Turning to `COC[C@H]1OC(=O)/C(=C/N(CCO)C(C)(C)C)C2=C(O)C(=O)C3=C([C@H](OC(C)=O)C[C@]4(C)[C@@H](O)CC[C@@H]34)[C@]21C`, the figures for the minimal effective dose in [5], in data set [27] and in data set [22] were 15 mg/kg, 5 mg/kg and 7.5 mg/kg, respectively. The pIC50 was under 5.00 in data set [6]; under 4.40 in data set [7]; 5.95 in data set [2]; under 5.00 in [8]; under 4.30 in [11]; under 5.00 in [12]. For the same compound, the negative logarithm of the IC50 (pIC50) is under 4.52 in [13]; under 5.00 in [26]; under 5.00 in data set [16]; under 4.52 in data set [17]; 6.89 with LNCaP; under 4.52 in [20]. Besides, the negative-log IC50 (pIC50) in data set [21] was under 3.70; in [25] it was under 5.00; in data set [4], 4.54.
